From PubChem BioAssay
PREPL inh – inhibitors of human prolyl oligopeptidase-like enzyme PREPL; 0.68% of 320,000 active; inhibition, % at 5.96 µM; AID 2751; recombinant PREPL, fluorescence polarization activity-based probe; in the data active means inhibition above about 43%;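 further: 0% = enzyme with DMSO and 100% = wells lacking enzyme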
Target sequence (Q4J6C6 whole entry, looked up): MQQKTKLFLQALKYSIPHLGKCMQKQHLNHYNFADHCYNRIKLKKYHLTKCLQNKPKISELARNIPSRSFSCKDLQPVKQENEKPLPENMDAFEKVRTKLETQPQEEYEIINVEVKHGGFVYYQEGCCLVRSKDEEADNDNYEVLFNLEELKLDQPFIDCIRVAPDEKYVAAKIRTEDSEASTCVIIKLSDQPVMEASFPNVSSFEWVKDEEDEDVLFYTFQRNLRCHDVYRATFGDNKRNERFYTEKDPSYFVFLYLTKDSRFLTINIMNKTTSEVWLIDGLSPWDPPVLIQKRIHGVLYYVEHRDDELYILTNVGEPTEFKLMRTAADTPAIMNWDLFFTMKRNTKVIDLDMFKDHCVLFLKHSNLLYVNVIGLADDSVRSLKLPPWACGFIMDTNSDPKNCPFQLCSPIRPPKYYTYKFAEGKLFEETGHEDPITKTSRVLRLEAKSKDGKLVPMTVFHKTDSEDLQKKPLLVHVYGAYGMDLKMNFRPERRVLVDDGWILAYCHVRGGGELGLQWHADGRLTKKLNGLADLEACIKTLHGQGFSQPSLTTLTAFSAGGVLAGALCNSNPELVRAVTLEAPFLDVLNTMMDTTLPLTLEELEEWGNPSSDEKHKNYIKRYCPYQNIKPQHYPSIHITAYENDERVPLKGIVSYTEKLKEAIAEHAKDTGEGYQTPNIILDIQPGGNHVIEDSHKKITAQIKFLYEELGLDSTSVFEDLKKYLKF
CSC inhib – cancer stem cell inhibition. inhibition, % at 7.5 µM. 1.1% of 300,000 active. cancer stem cell-like cells viability, luminescence. AID 2717; in the data active means inhibition above about 75%; tested in HMLE shEcad cells
Beta cell apopt – blocks beta cell apoptosis; INS-1E cytokine-induced death, ATP luminescence, 48 h; percent of positive-control rescue, neutral wells zero; protection from apoptosis, % (test concentration not listed); 0.8% of 300,000 active;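 active means Every replicate reaches about 75%, or at least half do and their mean reaches it too, limit read from the data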;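 further: 0% = cytokine-treated negative control wells and 100% = positive control rescue; higher means more ATP so stronger rescue from cytokine killing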
NR3A LBD binder – modulates the human NR3A ligand-binding domain; NR3A LBD differential scanning fluorimetry, Tm shift; 0% = protein alone, 100% = glycine-bound protein; Tm shift relative to glycine control, % at 25 µM; 2.5% of 340,000 active; AID 1259313;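 active means melting temperature shift of at least 10% of the positive control shift, at one fixed dose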
T cruzi repl – blocks replication of Trypanosoma cruzi; inhibition, % (no concentration beside the values); 1.4% of 300,000 active; AID 1885; T. cruzi beta-gal in NIH3T3, luminescence, 90 h;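 active means mean inhibition across valid replicates above about 55%, limit read from the data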;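 further: signal also drops with host cell toxicity which is not excluded here; 0% = plate median of DMSO wells and 100% = zero luminescence signal; higher percent means less beta-gal luminescence so fewer parasites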
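compound dosing = single 50 nL compound addition per well in DMSO | material = NIH/3T3 host cells with β-galactosidase reporter T. cruzi | input = 5,000 host fibroblasts per well | timing = ≥90 h infection period, 3 h prior cell attachment | read-out basis = percent inhibition of parasite-derived β-gal signal | detection = GalScreen β-gal luminescence, detergent lysis, 60 min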
CHOP inhibitor – blocks CHOP induction under ER stress | inhibition, % at 10 µM | AID 2732 | CHO-K1 CHOP-promoter luciferase, tunicamycin-induced, 15-18 h | 3.8% of 220,000 active;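 active means compounds that reduced the stress-induced luciferase reporter signal by more than about 70% of percent inhibition, limit read from the data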;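 further: 0% = tunicamycin plus vehicle and 100% = wells without tunicamycin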
Starred values were filed as active, the others as inactive; nt = no result given. Shown are actives, neighbours in structure and some others; about 6.7% of the full set was active somewhere.

SMILES	PREPL inh	CSC inhib	Beta cell apopt	NR3A LBD binder	T cruzi repl	CHOP inhibitor
CCOc1ccccc1N(C(=O)Nc1ccc(Cl)cc1)C1=NCCS1	2	84*	3	-3	2	12
Cc1nn(Cc2ccc(F)cc2)c(C)c1NC(=O)c1cc(-c2ccc3c(c2)OCO3)on1	0	nt	14	-9	46	32
CC(C)=CCCC(C)CN1CCC(n2nccc2NC(=O)c2ccc3c(c2)OCO3)CC1 (configuration not stated)	-2	9	0	3	57*	nt
Nc1ccccc1-c1ccc([N+](=O)[O-])cc1	nt	nt	nt	0	nt	nt
COc1ccc(OC)c(NC(=O)c2nnn(Cc3ccc(Br)cc3F)c2N)c1	23	35	3	-1	25	88*
Cc1cc(Nc2ccccc2)c2c([N+](=O)[O-])ccc(C)c2n1	4	8	-6	-1	61*	58
Cc1ccc(NC(=S)NNC(=S)Nc2ccc(C)cc2)cc1	nt	nt	nt	30*	nt	nt
COc1ccc(C(=O)N2CCCC(Nc3ccc(C)c(C)c3)C2)cc1F (configuration not stated)	12	-4	nt	16*	4	nt
O=c1oc2cc(O)ccc2s1	-4	-6	2	2	-36	nt
CCOC(=O)/C=C1\SC(C)C(=O)N1CC(=O)N(CCC#N)c1ccccc1 (configuration not stated)	3	-19	1	-1	nt	nt
CC(Sc1ccc(S(=O)(=O)N2CCN(C)CC2)cn1)C(=O)Nc1cccc(Cl)c1Cl (configuration not stated)	nt	nt	nt	1	nt	nt
O=C(Nc1ccc(OC(F)(F)F)cc1)Nc1cccnc1	0	9	4	11*	1	-4
CCOc1ccc2nc(N/C(N)=N/C(=S)Nc3cccc(C)c3)nc(C)c2c1	0	8	1	23*	48	37
O=C(CC1C(=O)N(c2ccc(Cl)cc2)C(=S)N1CCc1ccncc1)Nc1ccc(F)cc1 (configuration not stated)	-4	8	2	29*	17	40
CSC1=C(C#N)C(c2ccc(C(C)C)cc2)CC(=O)N1 (configuration not stated)	1	-4	nt	-2	-7	73*
COc1ccccc1N1CCN(C/C=C/c2ccc(N(C)C)cc2)CC1	27	5	3	nt	55*	12
Fc1ccc(/C=N/NC(=S)Nc2ccc(Cl)cc2Cl)cc1	-9	28	2	-1	14	16
CC(=O)CC(c1ccccc1)S(=O)(=O)c1ccc([N+](=O)[O-])cc1 (configuration not stated)	-3	-7	-1	1	-11	nt
CCOC(=O)c1c(NC(=O)CC2Nc3cc(C)c(C)cc3NC2=O)sc(C)c1C (configuration not stated)	13	8	-5	-1	-10	74*
COc1ccccc1NCC(=O)N/N=C/c1c(O)ccc2ccccc12	8	6	77*	16*	-5	nt
CN(CC(=O)Nc1ccc(F)c(Cl)c1)S(=O)(=O)c1ccc2c(c1)n(C)c(=O)c(=O)n2C	6	-9	-1	-1	-19	nt
CC(=O)CC1OC(=O)C(Br)=C1NCc1ccccc1 (configuration not stated)	5	41	-5	-4	59*	nt
OC(COc1cccc2ccccc12)CN1CCN(c2ccccc2)CC1 (configuration not stated)	31	8	-3	-18	-11	51
O=C(Nc1ccc(N2CCCC2)cc1)C(Cl)c1ccccc1 (configuration not stated)	16	nt	11	-4	0	78*
COc1cccc(/C=N/NC(=O)NC23CC4CC(CC(C4)C2)C3)c1O	14	29	19	-2	-6	nt
SMILES	PREPL inh	CSC inhib	Beta cell apopt	NR3A LBD binder	T cruzi repl	CHOP inhibitor
COC(=O)c1cn(CC(=O)Nc2ccc(F)cc2)c2ccccc12	12	24	-5	0	-2	13
Cc1ccccc1OCCn1cnc2cc([N+](=O)[O-])ccc2c1=O	36	10	1	-2	60*	21
Oc1c(CN2CCCCC2)ccc2cccnc12	nt	nt	nt	-1	nt	nt
Cc1cc(NC(=O)c2cccs2)n(-c2nc3ccccc3[nH]2)n1	5	54	50	-3	58*	-33
N#Cc1cn(CCOc2ccc(F)cc2)c2ccccc12	-54	-10	-6	-4	-19	55
Cc1ccc2[nH]c(=O)cc(C(=O)OCC(=O)c3ccc(F)cc3)c2c1	3	0	-10	2	-8	77*
CC(=O)c1c(C)[nH]c(C(=O)CN2CCN(S(=O)(=O)c3ccccc3F)CC2)c1C	11	3	7	0	nt	nt
COC(=O)c1ccccc1NC(=O)c1cc(-c2ccco2)on1	3	7	-1	0	-5	nt
CCN(C(=O)c1cc2c(=O)[nH]c3ccc(C)cc3c2s1)c1ccccc1C	7	18	11	-1	56*	96*
CCc1ccc(C2NC(=S)NC3=C2C(=O)CC(C)(C)C3)cc1 (configuration not stated)	19	-2	-11	21*	-7	6
CCN1C[C@@H]2[C@@H]3C(=O)N(C)C(=O)[C@@H]3[C@](C)(C1=O)N2C(=O)c1ccc(Cl)c(Cl)c1	nt	nt	nt	0	nt	nt
CCn1c(CC(=O)Nc2ccccc2)nnc1SCC(=O)Nc1nnc(C)s1	-5	-1	0	-1	2	nt
CCOC(=O)N1CCN(C2CCCN(C(=O)c3ccccc3N(C)C)C2)CC1 (configuration not stated)	8	-3	nt	4	-8	nt
O=C(O)c1ccccc1-c1ccccc1C(=O)Nc1ccc2c(c1)CCC2	-1	-13	-2	4	-13	nt
CCOc1ccc(NC(=O)c2ccc(NS(=O)(=O)c3cccc4cccnc34)cc2)cc1	nt	nt	nt	17*	nt	nt
O=C(CSc1nnc(SCc2ccc(Cl)cc2)s1)N/N=C/c1ccc(Cl)cc1Cl	1	-3	3	7	-15	73*
CC1CCN(c2ccc(NC(=O)c3ccc([N+](=O)[O-])o3)cc2)CC1	-1	100*	85*	0	72*	nt
Cc1ccc(-c2nnnn2-c2ccc(C)cc2)cc1	-1	-5	2	0	-2	7
Cc1cc(C)n(C(=O)c2ccc(NC(=O)CC(C)C)cc2)n1	15	-15	-11	1	2	7
COc1cc(/C=N/NC(=O)CCn2c3ccccc3c3ccccc32)ccc1O	27	13	3	5	3	43
COc1ccc(CN=Cc2[nH]c3ccc(Br)c(Cl)c3c2O)cc1	14	-7	-19	-4	55*	43
